Reference: ChEMBL document CHEMBL1781998, “Synthesis and biological evaluation of boron peptide analogues of Belactosin C as proteasome inhibitors” (Bioorg Med Chem Lett, 2009)
Where a SMILES comes first, the peptide text is derived from it. The star is where a group is joined. Cbz = O=C(OCc1ccccc1)*

How the values were obtained:
[1] = Inhibition of chymotrypsin-like activity of human erythrocyte 20S proteasome using Suc-LLVY-AMC substrate incubated at 37 degC for 1 hr by fluorometric assay
In short: (§1)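 Compound combined with 75 µM fluorogenic substrate in 20 mM Tris pH 8.0, 0.5 mM EDTA, 0.035% SDS. Reaction started with 50 ng of purified human erythrocyte 20S proteasome and run 1 h at 37 °C. Stopped with 20 mM Tris pH 8.9, 0.5% SDS; released AMC read at 365 nm excitation / 460 nm emission.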

[2] = Inhibition of caspase-like activity of human erythrocyte 20S proteasome using Z-LLE-AMC substrate incubated at 37 degC for 1 hr by fluorometric assay; in short: as §1
[3] = Inhibition of trypsin-like activity of human erythrocyte 20S proteasome using Boc-LLR-AMC substrate incubated at 37 degC for 1 hr by fluorometric assay; settings: in the assay text read “Boc-LRR-AMC” for “Boc-LLR-AMC”; in short: as §1
[4] = system: HeLa; experiment: Growth inhibition of human HeLa cells after 72 hrs by MTT assay; type: functional, cell-based
In short: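 HeLa cells incubated for 72 h with a range of compound concentrations; viability read by MTT assay and used to derive IC50.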

[5] = system: HeLa; experiment: Cell cycle arrest in human HeLa cells assessed as accumulation at G1 phase at 1 uM after 24 hrs by flow cytometry (reference value: 56.4 +/- 0.39%); type: functional
[6] = system: HeLa; experiment: Cell cycle arrest in human HeLa cells assessed as accumulation at S phase at 1 uM after 24 hrs by flow cytometry (reference value: 30 +/- 0.46%); type: functional
[7] = system: HeLa; experiment: Cell cycle arrest in human HeLa cells assessed as accumulation at G2/M phase at 1 uM after 24 hrs by flow cytometry (reference value: 13.7 +/- 0.87%); type: functional
[8] = system: HeLa; experiment: Cell cycle arrest in human HeLa cells assessed as accumulation at G1 phase at 10 uM after 24 hrs by flow cytometry (reference value: 56.4 +/- 0.39%); type: functional
[9] = system: HeLa; experiment: Cell cycle arrest in human HeLa cells assessed as accumulation at S phase at 10 uM after 24 hrs by flow cytometry (reference value: 30 +/- 0.46%); type: functional
[10] = system: HeLa; experiment: Cell cycle arrest in human HeLa cells assessed as accumulation at G2/M phase at 10 uM after 24 hrs by flow cytometry (reference value: 13.7 +/- 0.87%); type: functional
[11] = system: HeLa; experiment: Induction of apoptosis in human HeLa cells at 1 uM incubated for 12 hrs using annexin V-FITC and propidiun iodide staining based flow cytometry (reference value: 2.6 +/- 0.14%); type: functional
In short: (§2)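 HeLa cells treated for 12 h, then stained with annexin V-FITC and propidium iodide; apoptosis measured by flow cytometry. Values are mean ± sd of triplicate samples.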

[12] = system: HeLa; experiment: Induction of apoptosis in human HeLa cells at 10 uM incubated for 12 hrs using annexin V-FITC and propidiun iodide staining based flow cytometry (reference value: 2.6 +/- 0.14%); type: functional; in short: as §2
[13] = Antiproliferative activity against human HeLaS3 cells after 72 hrs; type: functional, cell-based; settings: HeLa S3, 72 h
In short: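 HeLa cells were exposed to a range of compound concentrations for 72 h, and viability was then read by MTT assay. IC50 values are growth inhibition, reported as mean ± sd of triplicate samples.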

[14] = system: HeLa; experiment: Cell cycle arrest in human HeLa cells assessed as accumulation at G1 phase at 0.1 uM after 24 hrs by flow cytometry (reference value: 56.4 +/- 0.39%); type: functional
[15] = system: HeLa; experiment: Cell cycle arrest in human HeLa cells assessed as accumulation at S phase at 0.1 uM after 24 hrs by flow cytometry (reference value: 30 +/- 0.46%); type: functional
[16] = system: HeLa; experiment: Cell cycle arrest in human HeLa cells assessed as accumulation at G2/M phase at 0.1 uM after 24 hrs by flow cytometry (reference value: 13.7 +/- 0.87%); type: functional
[17] = system: HeLa; experiment: Induction of apoptosis in human HeLa cells at 0.1 uM incubated for 12 hrs using annexin V-FITC and propidiun iodide staining based flow cytometry (reference value: 2.6 +/- 0.14%); type: functional; in short: as §2

Compound	IC50 [1]	IC50 [2]	IC50 [3]	IC50 [4]	further results
CC(C)C[C@H](NC(=O)CC[C@H](NC(=O)CNC(=O)OC(C)(C)C)C(=O)NCc1ccc2ccccc2c1)B(O)O	0.28 µM	8.54 µM	> 10 µM	0.35 µM	Activity [5]: 57.7%; Activity [6]: 16.4%; Activity [7]: 26%; Activity [8]: 23%; Activity [9]: 14.4%; Activity [10]: 62.6%; Activity [11]: 12.9%; Activity [12]: 15.2%
CC(C)C[C@H](NC(=O)CC[C@H](NC(=O)[C@H](C)NC(=O)OC(C)(C)C)C(=O)NCc1ccc2ccccc2c1)B(O)O	0.84 µM	9.84 µM	> 10 µM	2.35 µM	–
CC(C)C[C@H](NC(=O)CC[C@H](NC(=O)[C@H](CC(C)C)NC(=O)OC(C)(C)C)C(=O)NCc1ccc2ccccc2c1)B(O)O	1.5 µM	> 10 µM	> 10 µM	0.79 µM	–
CC(C)C[C@H](NC(=O)CC[C@H](NC(=O)[C@H](Cc1ccccc1)NC(=O)OC(C)(C)C)C(=O)NCc1ccc2ccccc2c1)B(O)O	1.47 µM	> 10 µM	> 10 µM	0.66 µM	–
CC(C)C[C@H](NC(=O)CC[C@H](NC(=O)CNC(=O)OC(C)(C)C)C(=O)NCc1ccccc1)B(O)O	0.54 µM	> 10 µM	> 10 µM	5.11 µM	Activity [5]: 56.2%; Activity [6]: 30.7%; Activity [7]: 13.1%; Activity [8]: 43.2%; Activity [9]: 30.7%; Activity [10]: 26%; Activity [11]: 7.6%; Activity [12]: 11.7%
CC(C)C[C@H](NC(=O)CCC[C@H](NC(=O)CNC(=O)OC(C)(C)C)C(=O)NCc1ccc2ccccc2c1)B(O)O	2.74 µM	> 10 µM	> 10 µM	> 10 µM	–
CC(C)C[C@H](NC(=O)CCC[C@H](NC(=O)[C@H](C)NC(=O)OC(C)(C)C)C(=O)NCc1ccc2ccccc2c1)B(O)O	4.28 µM	> 10 µM	> 10 µM	> 10 µM	–
CC(C)C[C@H](NC(=O)C[C@H](NC(=O)OC(C)(C)C)C(=O)NCc1ccc2ccccc2c1)B(O)O	4.51 µM	> 10 µM	> 10 µM	> 10 µM	–
CC(C)C[C@H](NC(=O)CC[C@H](NC(=O)OC(C)(C)C)C(=O)NCc1ccc2ccccc2c1)B(O)O	> 10 µM	> 10 µM	> 10 µM	> 10 µM	–
CC(C)C[C@H](NC(=O)CCC[C@H](NC(=O)OC(C)(C)C)C(=O)NCc1ccc2ccccc2c1)B(O)O	4.12 µM	> 10 µM	> 10 µM	> 10 µM	–
CC[C@H](C)[C@@H]1C(=O)O[C@H]1C(=O)N[C@H]1C[C@H]1C[C@H](NC(=O)[C@H](C)N)C(=O)O [BELACTOSIN A]	–	–	–	–	IC50 [13]: 51 µM
CC[C@H](C)[C@@H]1C(=O)O[C@H]1C(=O)NCCC[C@H](NC(=O)[C@H](C)N)C(=O)O [BELACTOSIN C]	–	–	–	–	IC50 [13]: 200 µM
CC(C)C[C@H](NC(=O)[C@H](Cc1ccccc1)NC(=O)c1cnccn1)B(O)O [BORTEZOMIB]	0.02 µM	0.68 µM	> 10 µM	0.02 µM	Activity [14]: 14.6%; Activity [15]: 15.9%; Activity [16]: 69.6%; Activity [17]: 14.5%
CC(C)C[C@@H](C=O)NC(=O)[C@H](CC(C)C)NC(=O)[C@H](CC(C)C)NC(=O)OCc1ccccc1 [MG-132] (Cbz-Leu-Leu-Leu-aldehyde)	0.07 µM	7.23 µM	> 10 µM	–	–
